In ChEMBL document CHEMBL1151744, “New analgesics synthetically derived from the paracetamol metabolite N-(4-hydroxyphenyl)-(5Z,8Z,11Z,14Z)-icosatetra-5,8,11,14-enamide” (J Med Chem, 2008):
The source made the active and inactive calls. The rule behind the calls is not given here.

What was measured:
Mus musculus [1] = experiment: Antinociceptive activity against formalin-induced nociceptive behavior in C57BL/6 mouse assessed as mean licking time at 55 mg/kg, ip administered 15 mins prior to formalin challenge measured upto 10 mins relative to control; format: functional; settings: route intraperitoneal
Outline: (§1)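 C57BL/6 mice (n = 6-8 per group) were habituated 15-20 min in an observation chamber with mirrors, then given the compound ip at 6 µL/g in PBS/DMSO. Formalin (5%, 20 µL) went into the dorsal left hind paw 15 min later. Licking of the injected paw was summed over 0-10 min (phase 1) and 15-45 min (phase 2) and expressed as % of the vehicle control. Groups were compared by t test.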

Mus musculus [2] = experiment: Antinociceptive activity against formalin-induced nociceptive behavior in C57BL/6 mouse assessed as mean licking time at 55 mg/kg, ip administered 15 mins prior to formalin challenge measured after 15 to 45 mins relative to control; format: functional; settings: route intraperitoneal; outline: as §1
Mus musculus [3] = experiment: Antinociceptive activity against formalin-induced nociceptive behavior in C57BL/6 mouse assessed as mean licking time at 275 mg/kg, ip administered 15 mins prior to formalin challenge measured upto 10 mins relative to control; format: functional; settings: route intraperitoneal; outline: as §1
Cannabinoid receptor 2 [4] = target: T1, Cannabinoid receptor 2 (Homo sapiens, UniProt P34972); experiment: Displacement of [3H]CP-55940 from human recombinant CB2 receptor expressed in HEK293 cells at 10 uM; format: cell-based
T1 sequence (P34972 whole entry): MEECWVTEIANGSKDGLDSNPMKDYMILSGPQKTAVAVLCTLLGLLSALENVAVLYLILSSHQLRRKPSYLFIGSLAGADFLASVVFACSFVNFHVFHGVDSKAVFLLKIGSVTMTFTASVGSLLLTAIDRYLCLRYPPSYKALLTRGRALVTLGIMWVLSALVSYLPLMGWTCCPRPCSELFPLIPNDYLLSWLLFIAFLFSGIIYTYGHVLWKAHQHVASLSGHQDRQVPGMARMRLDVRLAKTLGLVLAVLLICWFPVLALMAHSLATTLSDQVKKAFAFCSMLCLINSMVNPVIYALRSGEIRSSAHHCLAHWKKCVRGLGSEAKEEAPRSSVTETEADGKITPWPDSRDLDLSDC

Mus musculus [5] = experiment: Antinociceptive activity against formalin-induced nociceptive behavior in C57BL/6 mouse assessed as mean licking time lat 27.5 mg/kg, ip administered 15 mins prior to formalin challenge measured upto 10 mins relative to control; format: functional; settings: route intraperitoneal; outline: as §1
[6] = target: T2, Prostaglandin G/H synthase 2 (Homo sapiens) (UniProt P35354); experiment: Inhibition of cyclooxygenase 2 in human whole blood assessed as prostaglandin E2 level
T2 sequence (whole entry): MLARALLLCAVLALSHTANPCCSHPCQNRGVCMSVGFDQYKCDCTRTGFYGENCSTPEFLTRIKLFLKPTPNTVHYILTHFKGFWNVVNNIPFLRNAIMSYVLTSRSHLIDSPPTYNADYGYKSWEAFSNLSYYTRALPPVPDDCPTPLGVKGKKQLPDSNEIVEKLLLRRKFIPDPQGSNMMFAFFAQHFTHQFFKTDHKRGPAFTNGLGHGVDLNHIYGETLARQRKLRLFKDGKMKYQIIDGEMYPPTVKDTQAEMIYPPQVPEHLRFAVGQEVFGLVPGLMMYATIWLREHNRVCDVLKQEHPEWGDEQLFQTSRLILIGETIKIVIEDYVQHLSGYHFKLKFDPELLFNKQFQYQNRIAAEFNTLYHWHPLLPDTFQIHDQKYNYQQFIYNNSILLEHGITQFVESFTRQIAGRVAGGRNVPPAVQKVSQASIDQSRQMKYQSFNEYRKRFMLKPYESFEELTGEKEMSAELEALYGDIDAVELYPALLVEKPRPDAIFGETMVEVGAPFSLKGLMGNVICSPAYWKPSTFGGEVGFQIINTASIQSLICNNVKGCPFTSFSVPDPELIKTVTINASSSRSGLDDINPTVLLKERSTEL

Mus musculus [7] = experiment: Antinociceptive activity against formalin-induced nociceptive behavior in C57BL/6 mouse assessed as mean licking time at 27.5 mg/kg, ip administered 15 mins prior to formalin challenge measured after 15 to 45 mins relative to control; format: functional; settings: route intraperitoneal; outline: as §1
[8] = target: Prostaglandin G/H synthase 1 (Homo sapiens, UniProt P23219); experiment: Inhibition of cyclooxygenase 1 in human whole blood assessed as thromboxane B2 level; format: tissue-based
Chain of Prostaglandin G/H synthase 1 (P23219 whole entry): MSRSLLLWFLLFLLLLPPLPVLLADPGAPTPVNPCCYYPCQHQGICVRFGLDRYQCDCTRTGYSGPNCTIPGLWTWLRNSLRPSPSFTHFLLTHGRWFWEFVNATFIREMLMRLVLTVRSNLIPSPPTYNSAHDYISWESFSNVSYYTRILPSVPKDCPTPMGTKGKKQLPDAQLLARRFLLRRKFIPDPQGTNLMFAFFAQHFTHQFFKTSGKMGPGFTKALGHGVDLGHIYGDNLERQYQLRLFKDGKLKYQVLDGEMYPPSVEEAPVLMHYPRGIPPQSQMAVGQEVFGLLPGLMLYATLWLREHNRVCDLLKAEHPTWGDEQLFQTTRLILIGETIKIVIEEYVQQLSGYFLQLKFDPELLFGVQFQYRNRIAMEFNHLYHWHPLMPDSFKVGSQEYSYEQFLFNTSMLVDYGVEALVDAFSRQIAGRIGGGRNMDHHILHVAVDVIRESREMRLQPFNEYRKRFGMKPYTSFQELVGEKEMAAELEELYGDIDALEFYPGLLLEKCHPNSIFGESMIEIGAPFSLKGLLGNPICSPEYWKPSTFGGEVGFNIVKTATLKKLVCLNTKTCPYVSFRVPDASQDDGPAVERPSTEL
Outline: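 Fresh whole blood came from a healthy volunteer free of NSAIDs for 2 weeks. 1 mL aliquots received test agent in DMSO and were left to clot for 1 h at 37 °C. Serum TXB2 was measured by GC-MS/MS, in quadruplicate.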

Mus musculus [9] = experiment: Antinociceptive activity against formalin-induced nociceptive behavior in C57BL/6 mouse assessed as mean licking time at 275 mg/kg, ip administered 15 mins prior to formalin challenge measured after 15 to 45 mins relative to control; format: functional; settings: route intraperitoneal; outline: as §1
Cannabinoid receptor 1 [10] = target: T3, Cannabinoid receptor 1 (Homo sapiens, UniProt P21554); experiment: Displacement of [3H]CP-55940 from human recombinant CB1 receptor expressed in HEK293 cells at 10 uM; format: cell-based
T3 sequence (P21554 whole entry): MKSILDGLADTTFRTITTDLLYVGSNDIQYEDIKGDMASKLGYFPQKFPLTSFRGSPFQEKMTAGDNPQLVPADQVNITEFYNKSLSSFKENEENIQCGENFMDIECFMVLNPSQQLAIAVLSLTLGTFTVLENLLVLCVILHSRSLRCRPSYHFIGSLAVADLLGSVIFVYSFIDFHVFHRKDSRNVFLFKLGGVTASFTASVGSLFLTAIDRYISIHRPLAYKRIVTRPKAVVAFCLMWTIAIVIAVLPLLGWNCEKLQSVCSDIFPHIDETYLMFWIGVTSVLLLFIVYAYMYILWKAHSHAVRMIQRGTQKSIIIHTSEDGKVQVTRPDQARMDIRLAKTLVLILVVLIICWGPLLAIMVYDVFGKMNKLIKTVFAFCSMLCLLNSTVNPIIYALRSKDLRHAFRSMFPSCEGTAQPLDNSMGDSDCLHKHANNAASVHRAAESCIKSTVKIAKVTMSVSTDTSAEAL

Mus musculus [11] = species: Mus musculus; experiment: Toxicity in C57BL/6 mouse assessed as loss of locomotor behavior; format: organism-based; settings: in vivo
[12] = target: T4, Fatty-acid amide hydrolase 1 (Rattus norvegicus) (UniProt P97612); experiment: Inhibition of FAAH in rat brain membrane assessed as [14C]anandamide hydrolysis at 50 uM by scintillation counting; format: cell membranes
T4 sequence (whole entry): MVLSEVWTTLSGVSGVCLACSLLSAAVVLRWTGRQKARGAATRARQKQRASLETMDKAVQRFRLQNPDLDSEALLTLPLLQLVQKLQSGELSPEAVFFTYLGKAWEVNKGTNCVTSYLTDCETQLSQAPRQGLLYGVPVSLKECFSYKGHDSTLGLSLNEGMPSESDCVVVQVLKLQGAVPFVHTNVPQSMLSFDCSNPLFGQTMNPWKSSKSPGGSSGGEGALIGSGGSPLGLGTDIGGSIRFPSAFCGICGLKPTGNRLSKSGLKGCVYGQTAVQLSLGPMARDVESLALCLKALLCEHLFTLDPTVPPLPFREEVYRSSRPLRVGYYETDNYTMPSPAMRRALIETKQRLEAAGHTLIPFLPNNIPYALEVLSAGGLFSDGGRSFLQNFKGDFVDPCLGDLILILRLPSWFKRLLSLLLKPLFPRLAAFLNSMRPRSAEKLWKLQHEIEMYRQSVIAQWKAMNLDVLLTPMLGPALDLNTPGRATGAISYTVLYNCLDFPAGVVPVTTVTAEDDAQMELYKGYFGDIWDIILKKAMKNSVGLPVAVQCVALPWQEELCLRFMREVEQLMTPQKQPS
Outline: (§2)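 Enzyme source was a rat brain membrane pellet resuspended in 50 mM Tris-HCl, pH 9.0, 70 µg protein per assay. It was incubated with compound (10 or 50 µM) and [14C]anandamide (10000 cpm) for 30 min at 37 °C. After CHCl3/MeOH (1:1) extraction, [14C]ethanolamine in the aqueous phase was counted by scintillation. Points were run in duplicate.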

[13] = target: T4, Fatty-acid amide hydrolase 1 (Rattus norvegicus); experiment: Inhibition of FAAH in rat brain membrane assessed as [14C]anandamide hydrolysis at 10 uM by scintillation counting; format: cell membranes; outline: as §2
Cannabinoid receptor 2 [14] = target: T1, Cannabinoid receptor 2; experiment: Displacement of [3H]CP-55940 from human recombinant CB2 receptor expressed in HEK293 cells; format: cell-based
Outline: (§3)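 Membranes were from HEK-293 cells overexpressing human CB1 or CB2, with [3H]CP-55,940 as radioligand (Kd 0.18 nM CB1, 0.31 nM CB2). Test compound (1 nM-10 µM) was incubated 90 min at 30 °C. Displaced radioligand was counted by scintillation. Ki came from IC50 via Cheng-Prusoff, with triplicate points; single-concentration screens were run in duplicate.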

Cannabinoid receptor 1 [15] = target: T3, Cannabinoid receptor 1; experiment: Displacement of [3H]CP-55940 from human recombinant CB1 receptor expressed in HEK293 cells; format: cell-based; outline: as §3
[16] = target: T5, Prostaglandin G/H synthase 2 (Homo sapiens, UniProt P35354); experiment: Inhibition of cyclooxygenase 2 in human whole blood assessed as prostaglandin E2 level
T5 sequence (P35354 whole entry): T2 sequence (whole entry)

Mus musculus [17] = experiment: Toxicity in C57BL/6 mouse assessed as loss of locomotor behavior at 325 mg/kg; format: organism-based; parameters: dose 325 mg/kg; settings: in vivo
[18] = target: T2, Prostaglandin G/H synthase 2 (Homo sapiens); experiment: Inhibition of human recombinant cyclooxygenase 2 assessed as prostaglandin F2alpha level at 10 uM by enzyme immunoassay relative to control
Outline: (§4)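 Isolated ovine COX-1 or human recombinant COX-2 was incubated with compound at 1 or 10 µM for 10 min at 37 °C. Buffer was 0.1 M Tris-HCl pH 8.0 with 5 mM EDTA and 2 mM phenol. PGH2 formed was reduced to PGF2α with stannous chloride for quantification. Ketoprofen (10 µM) served as reference; values are means of four experiments.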

[19] = target: T6, Prostaglandin G/H synthase 1 (Ovis aries) (UniProt P05979); experiment: Inhibition of ovine cyclooxygenase 1 assessed as prostaglandin F2alpha level at 10 uM by enzyme immunoassay relative to control; outline: as §4
T6 sequence (whole entry): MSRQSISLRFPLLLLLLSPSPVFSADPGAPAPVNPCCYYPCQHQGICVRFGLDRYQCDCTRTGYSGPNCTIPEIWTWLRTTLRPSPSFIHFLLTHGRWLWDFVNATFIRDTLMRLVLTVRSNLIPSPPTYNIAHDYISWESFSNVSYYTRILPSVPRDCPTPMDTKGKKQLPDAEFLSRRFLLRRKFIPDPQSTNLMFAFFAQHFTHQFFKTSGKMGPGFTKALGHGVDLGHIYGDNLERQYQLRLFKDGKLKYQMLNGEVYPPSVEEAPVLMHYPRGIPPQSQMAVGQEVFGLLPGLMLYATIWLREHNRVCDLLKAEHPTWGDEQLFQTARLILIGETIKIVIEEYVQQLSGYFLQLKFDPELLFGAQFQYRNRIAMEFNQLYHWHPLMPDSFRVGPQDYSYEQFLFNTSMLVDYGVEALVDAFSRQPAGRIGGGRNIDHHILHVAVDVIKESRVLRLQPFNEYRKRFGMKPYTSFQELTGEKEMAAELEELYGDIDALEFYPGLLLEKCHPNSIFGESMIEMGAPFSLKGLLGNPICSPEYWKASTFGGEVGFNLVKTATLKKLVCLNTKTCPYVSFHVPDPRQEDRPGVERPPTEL

Mus musculus [20] = experiment: Antinociceptive activity against formalin-induced nociceptive behavior in C57BL/6 mouse assessed as mean licking time at 200 mg/kg, ip administered 15 mins prior to formalin challenge measured after 15 to 45 mins relative to control; format: functional; settings: route intraperitoneal; outline: as §1
Mus musculus [21] = experiment: Antinociceptive activity against formalin-induced nociceptive behavior in C57BL/6 mouse assessed as mean licking time at 200 mg/kg, ip administered 15 mins prior to formalin challenge measured upto 10 mins relative to control; format: functional; settings: route intraperitoneal; outline: as §1

Compound: CC(=O)NCc1ccc(O)cc1
- Activity (Mus musculus [1]): 128%
- Activity (Mus musculus [2]): 71%
- Activity (Mus musculus [3]): 50%
- Activity (Cannabinoid receptor 2 [4]): 7%
- Activity (Mus musculus [5]): 227%
- Activity [6]: inactive
- Activity (Mus musculus [7]): 97%
- Activity [8]: inactive
- Activity (Mus musculus [9]): 37%
- Activity (Cannabinoid receptor 1 [10]): 5%
- Activity (Mus musculus [11]): Non-toxic
- inhibition [12]: 4%

Compound: CCCCC/C=C\C/C=C\C/C=C\C/C=C\CCCC(=O)Nc1ccc(O)cc1
- inhibition [13]: 15%
- Ki (Cannabinoid receptor 2 [14]): 1.3 µM
- inhibition [12]: 55%
- Ki (Cannabinoid receptor 1 [15]): 1.5 µM

Compound: COc1cc(NC(C)=O)ccc1O
- Activity (Cannabinoid receptor 2 [4]): 22%
- IC50 [16]: 138 µM
- IC50 [8]: 234 µM
- Activity (Cannabinoid receptor 1 [10]): 16%
- Activity (Mus musculus [17]): Toxic
- inhibition [12]: 8%

Compound: CC(C(=O)O)c1cccc(C(=O)c2ccccc2)c1 (stereo not given)
- inhibition [18]: 41%
- inhibition [19]: 16%

Compound: CC(=O)Nc1ccc(O)cc1 [ACETAMINOPHEN]
- Activity (Cannabinoid receptor 2 [4]): 15%
- Activity (Mus musculus [20]): 47%
- Activity [8]: Active
- Activity (Mus musculus [21]): 100%
- Activity (Cannabinoid receptor 1 [10]): 13%
- inhibition [12]: 22%
